# Data taken from ChEMBL document CHEMBL3352437, “Novel 3,5-bis(arylidene)-4-oxo-1-piperidinyl dimers: structure-activity relationships and potent antileukemic and antilymphoma cytotoxicity” (Eur J Med Chem, 2014).
# Legend:
# [1] = test system: Jurkat; experiment: Cytotoxicity against human Jurkat cells assessed as dead cells at 1 uM after 24 hrs; type: functional
# Outline: (§1)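 Dienones added as DMSO solutions to cells in RPMI medium and incubated 24 h at 37°C. Cytotoxicity was scored as cell-membrane disruption by propidium iodide staining and expressed as percentage of dead cells, averaged over three independent experiments.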
# [2] = test system: K562; experiment: Antileukemic activity against human K562 cells assessed as inhibition of tumor growth after 24 hrs; type: functional, cell-based; conditions: K562, 24 h
# [3] = test system: MOLT-4; experiment: Ratio of curcumin IC50 to compound IC50 for human Molt4/C8 cells; type: functional; conditions: pooled result: one value given for 4 cell lines, strains, targets or settings
# [4] = test system: HCC 2998; experiment: Cytotoxicity against human HCC2998 cells assessed as inhibition of tumor growth after 24 hrs; type: functional, cell-based; conditions: HCC 2998, 24 h
# [5] = test system: SW-620; experiment: Cytotoxicity against human SW620 cells assessed as inhibition of tumor growth after 24 hrs; type: functional, cell-based; conditions: SW-620, 24 h
# [6] = test system: CCRF-CEM; experiment: Antiproliferative activity against human CEM cells after 72 hrs by coulter counting analysis; type: functional, cell-based
# Outline: (§2)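 Cells exposed to a range of concentrations in RPMI 1640 at 37°C for 72 h. Surviving cells counted by Coulter counter. IC50 taken from concentration-response curves, mean ± SD of at least three independent experiments.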
# [7] = test system: Ramos; experiment: Cytotoxicity against human Ramos cells assessed as dead cells at 1 uM after 24 hrs; type: functional; outline: as §1
# [8] = test system: BJAB; experiment: Cytotoxicity against human BJAB cells assessed as dead cells at 1 uM after 24 hrs; type: functional; outline: as §1
# [9] = test system: SR; experiment: Antileukemic activity against human SR cells assessed as inhibition of tumor growth after 24 hrs; type: functional, cell-based
# [10] = Antiproliferative activity against human Molt4/C8 cells after 72 hrs by coulter counting analysis; type: functional, cell-based; conditions: MOLT-4, 72 h; outline: as §2
# [11] = test system: LAPC4; experiment: Cytotoxicity against human LAPC4 cells assessed as dead cells at 1 uM after 24 hrs; type: functional; outline: as §1
# [12] = test system: Raji; experiment: Cytotoxicity against human Raji cells assessed as dead cells at 1 uM after 24 hrs; type: functional; outline: as §1
# [13] = test system: YT; experiment: Cytotoxicity against human YT cells assessed as dead cells at 1 uM after 24 hrs; type: functional; outline: as §1
# [14] = test system: HeLa; experiment: Antiproliferative activity against human HeLa cells after 72 hrs by coulter counting analysis; type: functional, cell-based; outline: as §2
# [15] = test system: HCC70; experiment: Cytotoxicity against human HCC70 cells assessed as dead cells at 1 uM after 24 hrs; type: functional; outline: as §1
# [16] = Cytotoxicity against human HCT15 cells assessed as inhibition of tumor growth after 24 hrs; type: functional, cell-based; conditions: HCT-15, 24 h
# [17] = test system: RPMI-8226; experiment: Ratio of melphalan IC50 to compound IC50 for human RPMI8226 cells; type: functional; conditions: pooled result: one value given for 3 cell lines, strains, targets or settings
# [18] = test system: COLO 205; experiment: Cytotoxicity against human COLO205 cells assessed as inhibition of tumor growth after 24 hrs; type: functional, cell-based; conditions: COLO 205, 24 h
# [19] = Antileukemic activity against human RPMI8226 cells assessed as inhibition of tumor growth after 24 hrs; type: functional, cell-based; conditions: rpmi-8226
# [20] = Cytotoxicity against human HuT-102 cells assessed as dead cells at 1 uM after 24 hrs; type: functional; outline: as §1
# [21] = test system: MCF7; experiment: Cytotoxicity against human MCF7 cells assessed as dead cells at 1 uM after 24 hrs; type: functional; outline: as §1
# [22] = Cytotoxicity against human MDA231 cells assessed as dead cells at 1 uM after 24 hrs; type: functional, MDA-MB-231; outline: as §1
# [23] = test system: KM12; experiment: Cytotoxicity against human KM12 cells assessed as inhibition of tumor growth after 24 hrs; type: functional, cell-based; conditions: KM12, 24 h
# [24] = test system: HS27; experiment: Cytotoxicity against human HS27 cells assessed as dead cells at 1 uM after 24 hrs; type: cell-based; conditions: hs27, 24 h
# Outline: (§3)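 Compounds added from DMSO solutions to cells in medium (RPMI; DMEM for Hs-27 fibroblasts) and incubated 24 h at 37°C. Membrane disruption scored by propidium iodide uptake. Result is percentage of dead cells, average of three independent experiments.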
# [25] = Cytotoxicity against human SupT1 cells assessed as dead cells at 1 uM after 24 hrs; type: functional, SUP-T1; outline: as §1
# [26] = Cytotoxicity against human 22Rvl cells assessed as dead cells at 1 uM after 24 hrs; type: functional; outline: as §1
# [27] = test system: HL-60(TB); experiment: Antileukemic activity against human HL-60(TB) cells assessed as inhibition of tumor growth after 24 hrs; type: functional, cell-based; conditions: HL-60, 24 h
# [28] = test system: CCRF-CEM; experiment: Cytotoxicity against human CEM cells assessed as dead cells at 1 uM after 24 hrs; type: functional; outline: as §1
# [29] = Cytotoxicity against human NALM6 cells assessed as dead cells at 1 uM after 24 hrs; type: functional, NALM-6; outline: as §1
# [30] = Cytotoxicity against human MOLT3 cells assessed as dead cells at 1 uM after 24 hrs; type: functional, MOLT-3; outline: as §1
# [31] = test system: EL4; experiment: Cytotoxicity against mouse EL4 cells assessed as dead cells at 1 uM after 24 hrs; type: functional; outline: as §1
# [32] = test system: L1210; experiment: Antiproliferative activity against mouse L1210 cells after 72 hrs by coulter counting analysis; type: functional, cell-based; conditions: L1210, 72 h
# [33] = test system: DU-145; experiment: Cytotoxicity against human DU145 cells assessed as dead cells at 1 uM after 24 hrs; type: functional; outline: as §1
# [34] = test system: MOLT-4; experiment: Ratio of melphalan IC50 to compound IC50 for human Molt4/C8 cells; type: functional; conditions: pooled result: one value given for 4 cell lines, strains, targets or settings
# [35] = Cytotoxicity against human MCF10A cells assessed as dead cells at 1 uM after 24 hrs; type: cell-based; conditions: mcf-10a; outline: as §3
# [36] = test system: COLO 205; experiment: Ratio of 5-fluorouracil IC50 to compound IC50 for human COLO205 cells; type: functional; conditions: pooled result: one value given for 5 cell lines, strains, targets or settings
# [37] = Cytotoxicity against human NCI60 cells assessed as inhibition of tumor growth after 24 hrs; type: functional, cell-based; conditions: NCI60, 24 h
compound,measurement,setting,value
COc1cc(/C=C2\CN(C(=O)C(=O)N3C/C(=C\c4cc(OC)c(OC)c(OC)c4)C(=O)/C(=C/c4cc(OC)c(OC)c(OC)c4)C3)C/C(=C\c3cc(OC)c(OC)c(OC)c3)C2=O)cc(OC)c1OC,Activity,[1],78.7%
same,IC50,[2],30 nM
same,Ratio IC50,[3],63.8
same,IC50,[4],100 nM
same,IC50,[5],30 nM
same,IC50,[6],325 nM
same,Activity,[7],65.1%
same,Activity,[8],60.9%
same,IC50,[9],20 nM
same,IC50,[10],47 nM
same,Activity,[11],9.7%
same,Activity,[12],55.7%
same,Activity,[13],13%
same,IC50,[14],246 nM
same,Activity,[15],7.3%
same,IC50,[16],70 nM
same,Ratio IC50,[17],1418
same,IC50,[18],70 nM
same,IC50,[19],20 nM
same,Activity,[20],50.5%
same,Activity,[21],43.2%
same,Activity,[22],4.7%
same,IC50,[23],60 nM
same,Activity,[24],15.4%
same,Activity,[25],38.2%
same,Activity,[26],3.4%
same,IC50,[27],70 nM
same,Activity,[28],84.1%
same,Activity,[29],67.6%
same,Activity,[30],30.3%
same,Activity,[31],33.8%
same,IC50,[32],182 nM
same,Activity,[33],41.3%
same,Ratio IC50,[34],13.5
same,Activity,[35],7.6%
same,Ratio IC50,[36],121
same,IC50,[37],60 nM
